# SENP6 inh: blocks the human protease SENP6; Q9GZR1; Recombinant SENP6 catalytic domain, aminoluciferin luminescence; inhibition, % at 10 µM; 1.8% of 330,000 active; AID 2599;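 active = inhibition above about 50% at the single tested dose, limit read from the data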;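 also: plate controls were DMSO wells with enzyme for no effect and DMSO wells lacking enzyme for full effect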
# SENP7 block: blocks the human protease SENP7. Q9BQF6. recombinant SENP7, Z-RLRGG-aminoluciferin luminescence, 40 min. inhibition, % at 5 µM. 1.5% of 330,000 active. AID 434973;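 active = inhibition above about 50% at the single test dose, limit read from the data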;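 also: plate controls were DMSO with enzyme for no effect and no enzyme buffer wells for full effect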
# Target sequence (Q9BQF6 706-1050 limits assumed): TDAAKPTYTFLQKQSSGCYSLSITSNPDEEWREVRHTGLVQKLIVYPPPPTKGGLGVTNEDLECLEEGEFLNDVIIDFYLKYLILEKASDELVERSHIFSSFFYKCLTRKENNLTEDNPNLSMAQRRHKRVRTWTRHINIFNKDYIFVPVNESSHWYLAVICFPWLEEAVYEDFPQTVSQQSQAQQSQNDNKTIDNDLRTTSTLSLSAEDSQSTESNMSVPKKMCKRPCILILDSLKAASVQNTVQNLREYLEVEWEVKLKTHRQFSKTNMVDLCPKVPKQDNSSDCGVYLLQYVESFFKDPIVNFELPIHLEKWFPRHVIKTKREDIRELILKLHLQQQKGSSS
# SENP8 block-1: blocks the human protease SENP8; Q96LD8; purified SENP8, Z-RLRGG-aminoluciferin cleavage, luminescence; inhibition, % at 10 µM; 1.2% of 330,000 active; AID 2540; in the data active = inhibition above about 50%
# UBC13 inh: human UBC13 polyubiquitination inhibition; UBC13 polyubiquitin chain formation, TR-FRET; inhibition, % at 20 µM; 0.47% of 330,000 active; AID 485273; in the data active = inhibition above about 45%, passing the limit was not always enough
# Apaf-1 inh: blocks human Apaf-1 apoptosome activity. O14727. reconstituted apoptosome caspase-3 activity, DEVD-Rh110 fluorescence. inhibition, % at 20 µM. 0.71% of 330,000 active. AID 489030; active = inhibition of at least 40% at 20 µM;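 also: plate controls were DMSO wells for no effect and DEVD-CHO caspase inhibitor wells for full effect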
#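 Assay system – apoptosome proteins · Medium – Hepes buffer, pH 7.5 · Also added – cytochrome c with DEVD-Rh110 · Timing – 30 min compound preincubation, 50 min activation, room temperature · Detection – Rh110 fluorescence, excitation 480 nm, emission 540 nm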
# SENP8 block-2: SENP8 (human) protease inhibition; Q96LD8; 0.64% of 360,000 active; recombinant SENP8, Nedd8 substrate fluorescence; AID 602440; inhibition, % at 20 µM; in the data active = inhibition mostly above about 40%, no sharp cut-off; inactive = mostly below about 27%
# SENP8 confirm: human SENP8 inhibition, confirmed; shares compounds with SENP7 block; Recombinant SENP8, Z-RLRGG-aminoluciferin luminescence, 60 min; inhibition, % at 12.5 µM; 40% of 6,200 active; AID 488912;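 active = mean inhibition across replicates above about 50%, limit read from the data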
# SENP6 conf: human SENP6 inhibition, confirmed. shares compounds with SENP7 block. recombinant SENP6, Z-RLRGG-aminoluciferin luminescence. inhibition, % at 12.5 µM. 58% of 6,200 active. AID 488915
# SENP7 confirm: confirmation of human SENP7 protease inhibitors. shares compounds with SENP7 block. recombinant SENP7, Z-RLRGG-aminoluciferin luminescence, 40 min. inhibition, % at 12.5 µM. 69% of 6,200 active
# Casp3 select: selectivity test for SENP inhibitors: human caspase-3 inhibition; shares compounds with SENP7 block; purified caspase-3, Z-DEVD-aminoluciferin luminescence, 60 min; inhibition, % at 12.5 µM; 60% of 6,200 active;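 active = mean inhibition above about 50%, limit read from the data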;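 also: plate controls were enzyme with DMSO for no effect and wells without caspase-3 for full effect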
# Target sequence (P42574 28-227 limits assumed): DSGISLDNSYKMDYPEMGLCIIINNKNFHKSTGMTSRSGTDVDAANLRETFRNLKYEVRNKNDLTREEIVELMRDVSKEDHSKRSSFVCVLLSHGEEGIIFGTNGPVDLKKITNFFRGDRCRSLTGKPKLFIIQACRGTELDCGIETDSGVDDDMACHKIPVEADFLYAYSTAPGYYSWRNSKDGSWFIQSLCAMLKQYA
# SENP luc ctr: luminescence interference (SENP counter-screen); shares compounds with SENP7 block; Pre-incubated SENP8/Z-RLRGG-aminoluciferin, luciferase luminescence interference; inhibition, % at 12.5 µM; 39% of 6,200 active; AID 488919;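 active = mean inhibition above about 50% when retested at one dose, limit read from the data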;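 also: plate controls were DMSO wells with completed reaction for no effect and substrate without enzyme for full effect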
# Apaf-1 inh conf: Apaf-1 inhibition, single-dose confirmed; shares compounds with Apaf-1 inh; reconstituted apoptosome, caspase-3 DEVD-Rh110 fluorescence; inhibition, % at 20 µM; 25% of 1,800 active; AID 504614;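 active = mean inhibition of at least 40% at 20 µM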;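 also: plate controls were DMSO wells for no effect and DEVD-CHO caspase inhibitor control wells for full effect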
# Rh110 interf inh: counter-screen for Apaf-1 inhibitors: fluorescence interference; 1,800 tested, under 10 active; activation (fluorescence interference), % at 20 µM; Rh110 fluorescence interference, quenched caspase reaction; shares compounds with Apaf-1 inh;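 active = signal rise of 40% or more at 20 µM, treated as a fluorescence artifact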
# Fluor interf inh: shows fluorescence interference in the Apaf-1 inhibitor assay format; fluorescence interference counterscreen, Apaf-1 assay format; AID 588538; shares compounds with Apaf-1 inh; 460 tested, under 10 active; IC50, µM; call rule not given here
# Active calls of the source: *; . = no result given. Compounds with a hit are over-represented: about 3% of the library has one in this group of screens.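 The calls were made as follows, unless noted: active = mean inhibition above about 50% in the one-dose retest (limit read from the data); inactive = the rest.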
SMILES,SENP6 inh,SENP7 block,SENP8 block-1,UBC13 inh,Apaf-1 inh,SENP8 block-2,SENP8 confirm,SENP6 conf,SENP7 confirm,Casp3 select,SENP luc ctr,Apaf-1 inh conf,Rh110 interf inh,others
Cc1ccc(NC(=S)Nc2cccc3cnccc23)c(C)c1,95*,77*,87*,-50,96*,-70,7,9,-8,2,-1,13,0,
COc1cc2sc3ccc(-c4ccc(N(C)C)nc4)cc3c(=O)c2cc1OC,79*,56*,74*,1,44*,.,12,14,-4,14,-1,37,5,
COc1ccc(-c2nn(-c3ccccc3)cc2C=O)cc1[N+](=O)[O-],17,2,5,7,8,8,.,.,.,.,.,.,.,
COc1ccc(NC(=O)CC2Nc3cccc4cccc(c34)NC2=O)cc1 (centres undefined),93*,67*,59*,-5,94*,-64,3,4,12,8,2,11,1,
CCN(CC)c1nc(N)c2c(N)nc(OC)cc2c1C#N,76*,41,51*,6,46*,-487,7,12,9,-3,8,4,1,
Cc1ccc(/C=N/Nc2cc(C)nc(N3CCOCC3)n2)cc1,-18,4,-13,-14,5,-3,.,.,.,.,.,.,.,
C/C(=N\OC(=O)c1c(-c2c(F)cccc2Cl)noc1C)c1nccs1,0,-10,1,20,11,16,.,.,.,.,.,.,.,
Cc1ccc(S(=O)(=O)N2C[C@H]3C(=O)C[C@@H](c4cccc(C)c4)N(S(=O)(=O)c4ccc(C)cc4)[C@H]3C[C@H]2c2ccccc2)cc1,.,.,.,.,.,14,.,.,.,.,.,.,.,
CC(=O)Nc1ccc(S(=O)(=O)/N=C2\C(=O)c3ccccc3C([O-])=C2n2cc[n+](-c3ccccn3)c2)cc1,77*,36,53*,-103,84*,56*,70*,88*,61*,54*,4,76*,3,Fluor interf inh=>100
O=C(Nc1nnc(-c2ccccc2F)s1)c1cccnc1,-7,36,30,15,-14,-137,.,.,.,.,.,.,.,
Cc1ccc(CCNC(=O)CS(=O)Cc2nc(-c3ccccc3Cl)oc2C)cc1 (centres undefined),9,-5,-8,5,17,-7,.,.,.,.,.,.,.,
CCOC(=O)c1c(N)n(CCOC(=O)c2cccs2)c2nc3ccccc3nc12,84*,47,43,-24,95*,-282,8,6,10,4,0,10,9,
CCOC(=O)c1sc(NC(=S)NC(=O)c2ccc(OC)cc2)nc1C,-26,-8,-2,-9,3,0,.,.,.,.,.,.,.,
COc1cccc2cc(-c3ccccc3)oc12,34,8,11,6,5,-42,.,.,.,.,.,.,.,
COc1cc2c(C#N)c(N3CCc4ccccc4C3)nc(N)c2c(N)n1,83*,38,80*,-4,94*,-265,8,30,19,5,3,35,8,
NC1=Nc2cccc3cccc1c23,66*,2,11,-56,67*,-351,1,23,9,3,2,11,8,
NC(=O)c1c(NC(=O)c2ccccc2C(=O)O)sc2c1CCCC2,4,5,1,2,-8,1,.,.,.,.,.,.,.,
CC(=O)Nc1ccc(S(=O)(=O)NCCSc2ccccn2)cc1,-10,-7,-6,-14,1,13,.,.,.,.,.,.,.,
CC(C)n1cnc2c(NCc3ccccc3)cc(N[C@H](C)CO)cc21,-20,47,81*,-29,97*,-73,85*,90*,68*,97*,-3,96*,5,Fluor interf inh=>100
Nc1c(N2CCCC2)cc(Cl)c2nonc12,91*,49,83*,-101,96*,13,46,86*,74*,11,2,75*,4,Fluor interf inh=>100
O=C(NC1CC1)c1ccc2nc([C@H]3C[C@H](O)[C@@H](CO)O3)[nH]c2c1,.,.,.,.,.,17,.,.,.,.,.,.,.,
CCOC(=O)c1cccc(NC(=O)C2CCCN(c3nnc(N4CCCC4=O)s3)C2)c1 (centres undefined),13,0,2,1,-2,3,.,.,.,.,.,.,.,
CCOCCCNC1=C(Cl)C(=O)c2ccccc2C1=O,75*,54*,47,-229,48*,47*,5,33,2,5,4,30,0,
O=c1cc(-c2ccc(C(F)(F)F)cc2)oc2ccccc12,8,35,20,20,19,-4,.,.,.,.,.,.,.,
CCc1ccc(NC(=S)Nc2cccc3cnccc23)cc1,92*,64*,83*,-23,89*,-165,10,32,11,2,4,43*,21,Fluor interf inh=>100
SMILES,SENP6 inh,SENP7 block,SENP8 block-1,UBC13 inh,Apaf-1 inh,SENP8 block-2,SENP8 confirm,SENP6 conf,SENP7 confirm,Casp3 select,SENP luc ctr,Apaf-1 inh conf,Rh110 interf inh,others
COc1ccc(S(=O)(=O)N2CCOC2CNC(=O)C(=O)NCCCN(C)C)cc1C (centres undefined),-4,0,0,21,13,5,.,.,.,.,.,.,.,
Cc1cc(/C=C2\SC(=O)N(C)C2=O)c(C)n1-c1ccc(O)cc1,61*,-1,16,-7,71*,-93,74*,72*,84*,30,69*,18,9,
CC(C)COC(=O)N(C)C[C@H]1OCc2cnnn2CCCC(=O)N([C@H](C)CO)C[C@@H]1C,.,.,.,.,.,7,.,.,.,.,.,.,.,
CN1C(=O)CC(Nc2cccc3cccc(N)c23)C1=O (centres undefined),-10,61*,44,-13,54*,13,9,24,7,-2,-3,12,3,
Cc1nc(N)sc1-c1csc(NCc2ccccc2)n1,-3,3,1,-10,8,-22,.,.,.,.,.,.,.,
Oc1cccc(C=Nc2cccc3ccccc23)c1O,54*,17,36,-71,74*,-314,17,22,9,40,-6,11,4,
CCOc1ccc2nc(N3CCC(C(=O)N4CCN(C5CCCCC5)CC4)CC3)sc2c1,-14,-9,-3,26,11,17,.,.,.,.,.,.,.,
